In ChEMBL document CHEMBL4354843, “Structure-Based Design of a Potent and Selective Covalent Inhibitor for SRC Kinase That Targets a P-Loop Cysteine” (J Med Chem, 2020):

Tests used:
[1] = molecular target: Aurora kinase C (Homo sapiens) (UniProt Q9UQB9); assay: Binding affinity to wild-type human full length AURKC (M1 to S275 residues) expressed in bacterial expression system assessed as residual binding level at 1 uM by Kinomescan method relative to control
In short: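 KinomeScan, an active site-directed competition binding panel of 468 kinases. The test compound was at 1 μM. The readout is remaining kinase binding as a percentage of the DMSO control. Scores above 35% were treated as weak binding and not listed.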

[2] = molecular target: G protein-coupled receptor kinase 4 (Homo sapiens) (UniProt P32298); assay: Binding affinity to wild-type human full length GRK4 (M1 to C578 residues) expressed in bacterial expression system assessed as residual binding level at 1 uM by Kinomescan method relative to control
In short: (§1)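 Active-site-directed KinomeScan competition binding panel covering 468 kinases, compound tested at 1 μM. Each readout is the kinase signal remaining with compound, expressed as a percentage of the DMSO control. […]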

[3] = system: Phosphatidylinositol 4,5-bisphosphate 3-kinase catalytic subunit alpha isoform (Homo sapiens), P42336 [I800L]; assay: Binding affinity to human partial length PIK3CA I800L mutant (R108 to N1068 residues) expressed in mammalian expression system assessed as residual binding level at 1 uM by Kinomescan method relative to control
In short: (§2)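 KinomeScan active site-directed competition binding panel (468 kinases), compound tested at 1 μM. Result expressed as remaining kinase signal versus DMSO control (percent of control).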

[4] = molecular target: Serine/threonine-protein kinase pim-2 (Homo sapiens) (UniProt Q9P1W9); assay: Binding affinity to wild-type human partial length PIM2 (M1 to E291 residues) expressed in bacterial expression system assessed as residual binding level at 1 uM by Kinomescan method relative to control
[5] = molecular target: Serine/threonine-protein kinase ULK3 (Homo sapiens) (UniProt Q6PHR2); assay: Binding affinity to wild-type human partial length ULK3 (M1 to Q290 residues) expressed in mammalian expression system assessed as residual binding level at 1 uM by Kinomescan method relative to control
[6] = molecular target: Ribosomal protein S6 kinase alpha-6 (Homo sapiens) (UniProt Q9UK32); assay: Binding affinity to wild-type human partial length N- terminal RSK4 kinase domain 1 (M1 to E397 residues) expressed in mammalian expression system assessed as residual binding level at 1 uM by Kinomescan method relative to control
In short: (§3)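 Active-site-directed competition binding panel of 468 kinases (KinomeScan), compound at 1 μM. The read-out is kinase remaining bound, given as a percentage of the DMSO control. […]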

[7] = molecular target: STE20/SPS1-related proline-alanine-rich protein kinase (Homo sapiens) (UniProt Q9UEW8); assay: Binding affinity to wild-type human partial length STK39 (P43 to I357 residues) expressed in mammalian expression system assessed as residual binding level at 1 uM by Kinomescan method relative to control
[8] = molecular target: Leucine-rich repeat serine/threonine-protein kinase 2 (Homo sapiens) (UniProt Q5S007); assay: Binding affinity to wild-type human partial length LRRK2 (H970 to E2527 residues) expressed in mammalian expression system assessed as residual binding level at 1 uM by Kinomescan method relative to control
[9] = molecular target: MAP kinase-interacting serine/threonine-protein kinase 2 (Homo sapiens) (UniProt Q9HBH9); assay: Binding affinity to wild-type human partial length MKNK2 (G63 to S388 residues) expressed in mammalian expression system assessed as residual binding level at 1 uM by Kinomescan method relative to control; in short: as §3
[10] = molecular target: Activin receptor type-2A (Homo sapiens) (UniProt P27037); assay: Binding affinity to wild-type human ACVR2A (V171 to T499 residues) expressed in bacterial expression system assessed as residual binding level at 1 uM by Kinomescan method relative to control; in short: as §1
[11] = molecular target: Casein kinase I isoform gamma-2 (Homo sapiens) (UniProt P78368); assay: Binding affinity to wild-type human full length CSNK1G2 (M1 to K415 residues) expressed in bacterial expression system assessed as residual binding level at 1 uM by Kinomescan method relative to control; in short: as §1
[12] = molecular target: Cyclin-dependent kinase 11A (Homo sapiens) (UniProt Q9UQ88); assay: Binding affinity to wild-type human partial length CDC2L2 (D391 to K730 residues) expressed in bacterial expression system assessed as residual binding level at 1 uM by Kinomescan method relative to control
[13] = molecular target: Cyclin-dependent kinase 15 (Homo sapiens) (UniProt Q96Q40); assay: Binding affinity to wild-type human full length PFTAIRE2 (M1 to W384 residues) expressed in bacterial expression system assessed as residual binding level at 1 uM by Kinomescan method relative to control
In short: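 Active-site-directed competition binding panel (KinomeScan) covering 468 kinases. Test agent was screened at 1 μM. The read-out is the remaining kinase signal expressed relative to a DMSO control. Scores above 35%, taken as weak binding, were not reported.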

[14] = molecular target: Cyclin-dependent kinase 11B (Homo sapiens) (UniProt P21127); assay: Binding affinity to wild-type human partial length CDC2L1 (P353 to G692 residues) expressed in bacterial expression system assessed as residual binding level at 1 uM by Kinomescan method relative to control
[15] = molecular target: Serine/threonine-protein kinase DCLK2 (Homo sapiens) (UniProt Q8N568); assay: Binding affinity to wild-type human partial length DCAMKL2 (K273 to V664 residues) expressed in bacterial expression system assessed as residual binding level at 1 uM by Kinomescan method relative to control
[16] = molecular target: Serine/threonine-protein kinase BRSK2 (Homo sapiens) (UniProt Q8IWQ3); assay: Binding affinity to wild-type human full length BRSK2 (M1 to L674 residues) expressed in bacterial expression system assessed as residual binding level at 1 uM by Kinomescan method relative to control; in short: as §1
[17] = molecular target: Tyrosine-protein kinase Mer (Homo sapiens) (UniProt Q12866); assay: Binding affinity to wild-type human partial length MERTK (R557 to L884 residues) expressed in bacterial expression system assessed as residual binding level at 1 uM by Kinomescan method relative to control
[18] = molecular target: Phosphatidylinositol 5-phosphate 4-kinase type-2 gamma (Homo sapiens) (UniProt Q8TBX8); assay: Binding affinity to wild-type human partial length PIP5K2C (M1 to A421 residues) expressed in mammalian expression system assessed as residual binding level at 1 uM by Kinomescan method relative to control
[19] = molecular target: Serine/threonine-protein kinase D1 (Homo sapiens) (UniProt Q15139); assay: Binding affinity to wild-type human partial length PRKD1 (G551 to E870 residues) expressed in bacterial expression system assessed as residual binding level at 1 uM by Kinomescan method relative to control
[20] = system: Epidermal growth factor receptor (Homo sapiens), P00533 [T790M]; assay: Binding affinity to human partial length EGFR T790M mutant (R669 to G1022 residues) expressed in mammalian expression system assessed as residual binding level at 1 uM by Kinomescan method relative to control; in short: as §2
[21] = molecular target: G protein-coupled receptor kinase 3 (Homo sapiens) (UniProt P35626); assay: Binding affinity to wild-type human full length GRK3 (M1 to L688 residues) expressed in mammalian expression system assessed as residual binding level at 1 uM by Kinomescan method relative to control; in short: as §1
Chain of G protein-coupled receptor kinase 3 (Homo sapiens) (P35626 whole entry, the tested form may be a part): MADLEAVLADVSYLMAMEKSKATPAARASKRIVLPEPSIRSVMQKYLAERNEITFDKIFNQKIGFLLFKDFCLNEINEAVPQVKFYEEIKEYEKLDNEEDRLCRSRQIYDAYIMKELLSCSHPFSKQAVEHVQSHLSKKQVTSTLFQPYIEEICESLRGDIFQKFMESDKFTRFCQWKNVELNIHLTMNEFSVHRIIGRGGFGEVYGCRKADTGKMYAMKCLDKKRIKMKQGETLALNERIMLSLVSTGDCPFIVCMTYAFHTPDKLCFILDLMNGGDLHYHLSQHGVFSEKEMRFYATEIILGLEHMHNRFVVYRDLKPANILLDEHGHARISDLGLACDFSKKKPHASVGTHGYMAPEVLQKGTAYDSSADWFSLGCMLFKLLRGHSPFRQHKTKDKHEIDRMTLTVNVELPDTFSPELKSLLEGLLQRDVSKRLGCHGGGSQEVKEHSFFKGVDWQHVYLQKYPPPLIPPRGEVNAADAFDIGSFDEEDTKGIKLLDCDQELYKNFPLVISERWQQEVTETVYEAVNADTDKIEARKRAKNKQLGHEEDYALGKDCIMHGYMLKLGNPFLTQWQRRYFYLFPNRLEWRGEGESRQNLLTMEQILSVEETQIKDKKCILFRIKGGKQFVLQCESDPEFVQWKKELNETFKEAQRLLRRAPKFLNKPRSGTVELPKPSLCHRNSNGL

Chain of MAP kinase-interacting serine/threonine-protein kinase 2 (Homo sapiens) (Q9HBH9 whole entry, looked up, the tested form may be a part): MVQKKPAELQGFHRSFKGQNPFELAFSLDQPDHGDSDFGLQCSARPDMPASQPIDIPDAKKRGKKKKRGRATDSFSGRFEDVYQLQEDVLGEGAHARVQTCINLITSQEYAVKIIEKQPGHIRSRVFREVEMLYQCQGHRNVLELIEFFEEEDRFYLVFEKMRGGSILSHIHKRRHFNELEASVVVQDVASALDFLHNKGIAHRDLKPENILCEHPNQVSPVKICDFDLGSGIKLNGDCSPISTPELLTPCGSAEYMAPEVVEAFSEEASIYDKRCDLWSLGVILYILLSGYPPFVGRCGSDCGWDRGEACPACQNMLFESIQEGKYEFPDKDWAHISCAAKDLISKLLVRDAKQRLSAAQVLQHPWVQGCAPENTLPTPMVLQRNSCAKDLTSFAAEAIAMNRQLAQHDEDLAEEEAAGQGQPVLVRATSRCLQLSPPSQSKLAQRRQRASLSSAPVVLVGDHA
Chain of Cyclin-dependent kinase 15 (Homo sapiens) (Q96Q40 whole entry, the tested form may be a part): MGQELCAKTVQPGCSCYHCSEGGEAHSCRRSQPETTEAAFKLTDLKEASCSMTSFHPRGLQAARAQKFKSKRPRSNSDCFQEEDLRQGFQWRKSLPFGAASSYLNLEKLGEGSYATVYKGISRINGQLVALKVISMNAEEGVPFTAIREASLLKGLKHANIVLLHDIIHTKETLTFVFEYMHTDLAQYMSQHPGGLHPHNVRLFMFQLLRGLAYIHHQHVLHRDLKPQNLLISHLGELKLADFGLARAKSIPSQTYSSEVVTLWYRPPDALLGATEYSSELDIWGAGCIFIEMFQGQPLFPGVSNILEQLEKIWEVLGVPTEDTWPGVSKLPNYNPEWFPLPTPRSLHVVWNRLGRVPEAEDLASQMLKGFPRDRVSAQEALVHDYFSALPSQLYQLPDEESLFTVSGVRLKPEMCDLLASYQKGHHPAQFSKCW
Chain of Serine/threonine-protein kinase ULK3 (Homo sapiens) (Q6PHR2 whole entry, the tested form may be a part): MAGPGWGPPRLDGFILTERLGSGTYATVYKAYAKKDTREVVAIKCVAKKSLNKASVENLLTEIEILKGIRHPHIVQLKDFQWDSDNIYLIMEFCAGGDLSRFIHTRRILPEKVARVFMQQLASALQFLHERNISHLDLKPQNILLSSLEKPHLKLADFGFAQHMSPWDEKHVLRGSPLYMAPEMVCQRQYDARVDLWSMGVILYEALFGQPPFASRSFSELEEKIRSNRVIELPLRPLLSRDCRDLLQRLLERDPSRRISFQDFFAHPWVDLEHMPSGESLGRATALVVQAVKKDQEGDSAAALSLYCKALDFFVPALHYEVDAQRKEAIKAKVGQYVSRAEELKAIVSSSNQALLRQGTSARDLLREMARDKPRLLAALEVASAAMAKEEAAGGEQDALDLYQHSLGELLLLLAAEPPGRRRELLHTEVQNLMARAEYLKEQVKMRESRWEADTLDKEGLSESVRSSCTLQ
Chain of Phosphatidylinositol 4,5-bisphosphate 3-kinase catalytic subunit alpha isoform (Homo sapiens), P42336 [I800L] (P42336 whole entry I800L, the tested form may be a part, canonical isoform): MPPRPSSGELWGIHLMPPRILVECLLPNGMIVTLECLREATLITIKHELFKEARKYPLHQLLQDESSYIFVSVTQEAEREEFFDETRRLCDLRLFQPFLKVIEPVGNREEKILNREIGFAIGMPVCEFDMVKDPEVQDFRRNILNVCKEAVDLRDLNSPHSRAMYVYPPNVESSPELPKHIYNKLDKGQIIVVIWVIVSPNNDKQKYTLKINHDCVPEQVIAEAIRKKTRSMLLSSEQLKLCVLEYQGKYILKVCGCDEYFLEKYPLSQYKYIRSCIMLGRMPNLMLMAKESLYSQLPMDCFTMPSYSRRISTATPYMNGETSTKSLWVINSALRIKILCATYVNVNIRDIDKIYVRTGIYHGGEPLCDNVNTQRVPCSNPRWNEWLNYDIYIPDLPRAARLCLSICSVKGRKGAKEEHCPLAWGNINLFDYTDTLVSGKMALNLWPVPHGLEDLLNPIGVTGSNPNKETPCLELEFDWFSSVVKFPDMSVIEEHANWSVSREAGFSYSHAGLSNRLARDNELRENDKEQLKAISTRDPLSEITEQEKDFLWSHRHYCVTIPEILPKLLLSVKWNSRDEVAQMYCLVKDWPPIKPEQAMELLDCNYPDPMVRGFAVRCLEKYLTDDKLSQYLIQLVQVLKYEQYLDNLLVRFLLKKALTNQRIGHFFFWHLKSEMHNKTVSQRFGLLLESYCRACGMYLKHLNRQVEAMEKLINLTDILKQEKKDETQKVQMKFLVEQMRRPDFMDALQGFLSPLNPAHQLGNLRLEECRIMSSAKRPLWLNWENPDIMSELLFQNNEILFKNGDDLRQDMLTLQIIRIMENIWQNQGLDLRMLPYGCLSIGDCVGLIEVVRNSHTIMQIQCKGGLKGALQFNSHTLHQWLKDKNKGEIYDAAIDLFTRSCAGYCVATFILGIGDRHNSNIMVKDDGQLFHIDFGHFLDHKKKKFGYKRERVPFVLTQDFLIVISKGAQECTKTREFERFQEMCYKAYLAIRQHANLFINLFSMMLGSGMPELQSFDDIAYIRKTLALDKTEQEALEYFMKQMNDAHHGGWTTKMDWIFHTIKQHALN
Chain of Tyrosine-protein kinase Mer (Homo sapiens) (Q12866 whole entry, the tested form may be a part): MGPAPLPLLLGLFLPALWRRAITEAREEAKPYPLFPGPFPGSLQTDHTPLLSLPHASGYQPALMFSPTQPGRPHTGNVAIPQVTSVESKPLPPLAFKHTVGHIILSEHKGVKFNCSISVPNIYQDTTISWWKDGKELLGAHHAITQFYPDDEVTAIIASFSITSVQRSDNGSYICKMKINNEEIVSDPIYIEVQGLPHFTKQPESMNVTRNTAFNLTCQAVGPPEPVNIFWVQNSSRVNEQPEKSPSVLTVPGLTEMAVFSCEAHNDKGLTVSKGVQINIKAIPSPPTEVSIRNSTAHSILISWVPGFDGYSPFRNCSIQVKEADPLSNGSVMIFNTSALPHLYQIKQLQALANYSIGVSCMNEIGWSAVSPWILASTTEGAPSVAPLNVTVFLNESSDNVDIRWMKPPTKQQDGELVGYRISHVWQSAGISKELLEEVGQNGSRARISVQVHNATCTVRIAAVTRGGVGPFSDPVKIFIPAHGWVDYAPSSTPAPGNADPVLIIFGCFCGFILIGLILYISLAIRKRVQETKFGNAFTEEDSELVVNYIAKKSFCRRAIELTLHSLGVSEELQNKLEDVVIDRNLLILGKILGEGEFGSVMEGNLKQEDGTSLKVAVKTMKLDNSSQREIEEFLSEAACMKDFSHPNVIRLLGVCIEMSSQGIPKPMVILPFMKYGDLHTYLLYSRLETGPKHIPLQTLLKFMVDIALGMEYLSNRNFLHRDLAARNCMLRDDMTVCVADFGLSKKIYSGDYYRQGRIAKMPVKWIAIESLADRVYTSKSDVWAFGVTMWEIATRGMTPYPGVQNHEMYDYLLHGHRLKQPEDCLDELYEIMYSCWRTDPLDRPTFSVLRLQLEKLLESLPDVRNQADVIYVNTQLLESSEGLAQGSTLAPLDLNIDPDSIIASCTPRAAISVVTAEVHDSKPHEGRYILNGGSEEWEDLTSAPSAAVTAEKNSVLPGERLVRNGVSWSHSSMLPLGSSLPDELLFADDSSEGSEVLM
Chain of Serine/threonine-protein kinase BRSK2 (Homo sapiens) (Q8IWQ3 whole entry, the tested form may be a part): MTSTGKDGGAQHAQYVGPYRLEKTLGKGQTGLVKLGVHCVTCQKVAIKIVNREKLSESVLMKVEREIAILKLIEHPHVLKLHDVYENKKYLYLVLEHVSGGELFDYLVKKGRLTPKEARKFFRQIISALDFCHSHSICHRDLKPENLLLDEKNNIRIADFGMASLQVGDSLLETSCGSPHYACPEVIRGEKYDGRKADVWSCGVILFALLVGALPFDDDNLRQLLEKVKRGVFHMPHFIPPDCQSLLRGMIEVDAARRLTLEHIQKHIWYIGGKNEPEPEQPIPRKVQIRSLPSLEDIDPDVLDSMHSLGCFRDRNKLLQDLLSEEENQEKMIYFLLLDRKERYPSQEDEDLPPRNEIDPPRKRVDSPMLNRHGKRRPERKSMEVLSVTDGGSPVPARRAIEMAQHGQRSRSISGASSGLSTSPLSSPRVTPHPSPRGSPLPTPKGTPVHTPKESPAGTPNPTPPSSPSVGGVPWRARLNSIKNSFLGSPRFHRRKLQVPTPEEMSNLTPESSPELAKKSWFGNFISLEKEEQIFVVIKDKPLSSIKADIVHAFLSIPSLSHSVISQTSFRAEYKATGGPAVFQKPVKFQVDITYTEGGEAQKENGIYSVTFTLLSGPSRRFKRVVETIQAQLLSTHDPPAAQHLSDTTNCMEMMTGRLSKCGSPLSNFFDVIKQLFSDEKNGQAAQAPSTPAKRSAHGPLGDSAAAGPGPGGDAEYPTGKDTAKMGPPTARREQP

Structure (SMILES): C=CC(=O)Nc1ccccc1Nc1nc(Nc2ccc(N3CCN(C)CC3)cc2)ncc1C(=O)Nc1c(C)cccc1Cl
- Activity [1]: 98%
- Activity [2]: 100%
- Activity [3]: 86%
- Activity [4]: 95%
- Activity [5]: 100%
- Activity [6]: 77%
- Activity [7]: 65%
- Activity [8]: 100%
- Activity [9]: 97%
- Activity [10]: 100%
- Activity [11]: 100%
- Activity [12]: 100%
- Activity [13]: 100%
- Activity [14]: 100%
- Activity [15]: 100%
- Activity [16]: 100%
- Activity [17]: 95%
- Activity [18]: 100%
- Activity [19]: 100%
- Activity [20]: 100%
- Activity [21]: 100%
